According to ChEMBL document CHEMBL1123457, “Effect of methoxy substitution on the adrenergic activity of three structurally related alpha 2-adrenoreceptor antagonists” (J Med Chem, 1986):

System: Adrenergic receptor alpha-1 (Mus musculus)
Assay: Agonist potency towards alpha-1 adrenergic receptor in the mouse isolated electrically stimulated vas deferens with reference to phenylephrine (postjunctional)

Potency | Structure (SMILES)
0 | COC(Oc1ccc(Cl)c(Cl)c1)C1=NCCN1 (configuration not stated)
0 | CCN(CC)CC1COc2ccccc2O1 (configuration not stated)
0 | CCN(CC)CC1(OC)COc2ccccc2O1 (configuration not stated)

Species: Rattus norvegicus
Assay: Agonist potency of phenylephrine in rat isolated anococcygeus muscle
Format: functional, Muscle tissue

Structure (SMILES) | pD2
CNC[C@H](O)c1cccc(O)c1 [PHENYLEPHRINE] | 6.54

System: Adrenergic receptor alpha-1 (Rattus norvegicus)
Assay: Agonist potency towards alpha-1 adrenergic receptor in the rat isolated anococcygeus with reference to phenylephrine (postjunctional)

Potency | Structure (SMILES)
0 | COC1(CN2CCCCC2)COc2ccccc2O1 (configuration not stated)

Biological target: T1, Alpha-2 adrenergic receptor (Mus musculus) (UniProt P30545+Q01338+Q01337)
Assay: Antagonist potency towards alpha-2 adrenergic receptor in the mouse isolated electrically stimulated vas deferens with reference to idazoxan (prejunctional)
Format: functional, tissue-based
Method in brief: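 Mouse vas deferens (adult male MFI mice, >30 g) under 0.5 g tension in magnesium-free Krebs, 30 °C, 95% O2/5% CO2. Field stimulation at 0.1 Hz, 3-ms pulses, 100-140 V giving about 100 mg twitch, isometric recording. Twitches were inhibited by 110 nM clonidine in the Krebs.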

Potency | Structure (SMILES)
0.0021 | COC(Oc1ccc(Cl)c(Cl)c1)C1=NCCN1 (configuration not stated)
0.033 | CCN(CC)CC1COc2ccccc2O1 (configuration not stated)
0.0037 | CCN(CC)CC1(OC)COc2ccccc2O1 (configuration not stated)
0.00065 | COC1(CN2CCCCC2)COc2ccccc2O1 (configuration not stated)
11.3 | COC1(C2=NCCN2)COc2ccccc2O1 (configuration not stated)

Structure (SMILES) | Potency
Clc1ccc(OCC2=NCCN2)cc1Cl | 0.018
c1ccc2c(c1)OCC(C1=NCCN1)O2 (configuration not stated) | 1
c1ccc2c(c1)OCC(CN1CCCCC1)O2 (configuration not stated) [PIPEROXAN] | 0.29

Biological target: T2, Adrenergic receptor alpha-1 (Rattus norvegicus) (UniProt P15823+P23944+P43140)
Assay: Antagonist potency towards alpha-1 adrenergic receptor in the rat isolated electrically stimulated vas deferens with reference to pA2 idazoxan (postjunctional)
Format: functional, tissue-based

Structure (SMILES) | Potency
COC1(C2=NCCN2)COc2ccccc2O1 (configuration not stated) | 8.3
c1ccc2c(c1)OCC(C1=NCCN1)O2 (configuration not stated) | 1
c1ccc2c(c1)OCC(CN1CCCCC1)O2 (configuration not stated) [PIPEROXAN] | 4.8

System: Adrenergic receptor alpha-1 (Rattus norvegicus)
Assay: Antagonist potency towards alpha-1 adrenergic receptor in the rat isolated anococcygeus with reference to pA2 idazoxan (postjunctional)

Potency | Structure (SMILES)
< 0.012 | COC1(CN2CCCCC2)COc2ccccc2O1 (configuration not stated)

Biological target: T2, Adrenergic receptor alpha-1 (Rattus norvegicus)
Assay: as above

Potency | Structure (SMILES)
0.063 | COC(Oc1ccc(Cl)c(Cl)c1)C1=NCCN1 (configuration not stated)
0.52 | CCN(CC)CC1COc2ccccc2O1 (configuration not stated)
< 0.012 | CCN(CC)CC1(OC)COc2ccccc2O1 (configuration not stated)

Biological target: T2, Adrenergic receptor alpha-1 (Rattus norvegicus)
Assay: Agonist potency towards alpha-1 adrenergic receptor in the rat isolated electrically stimulated vas deferens with reference to phenylephrine (postjunctional)
Format: functional, tissue-based
Method in brief: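 Vas deferens in Krebs solution (NaCl 118 mM, KCl 4.7 mM, CaCl2 2.5 mM, KH2PO4 1.2 mM, MgSO4 0.6 mM, NaHCO3 25 mM, dextrose 11.1 mM), gassed with 95% O2/5% CO2, at 30 °C. Intramural nerves stimulated with 3-ms rectangular pulses, 40 V, 0.1 Hz. Contractions recorded isometrically.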

Structure (SMILES) | Potency
Clc1ccc(OCC2=NCCN2)cc1Cl | 0.16
COC1(C2=NCCN2)COc2ccccc2O1 (configuration not stated) | 0
c1ccc2c(c1)OCC(C1=NCCN1)O2 (configuration not stated) | 0
c1ccc2c(c1)OCC(CN1CCCCC1)O2 (configuration not stated) [PIPEROXAN] | 0

Biological target: T1, Alpha-2 adrenergic receptor (Mus musculus)
Assay: Agonist potency towards alpha-2 adrenergic receptor in the mouse isolated electrically stimulated vas deferens with reference to clonidine (prejunctional)
Format: functional, tissue-based
Method in brief: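 Mouse vas deferens from adult male MFI mice (>30 g), 0.5 g initial tension, in magnesium-free Krebs at 30 °C, gassed 95% O2/5% CO2. Field stimulation at 0.1 Hz with 3-ms pulses; voltage of 100-140 V set to give about 100 mg twitch, recorded isometrically. Repeated cumulative concentration-response curves to clonidine were run until ID50 values were consistent.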

Potency | Structure (SMILES)
0 | COC(Oc1ccc(Cl)c(Cl)c1)C1=NCCN1 (configuration not stated)
0 | CCN(CC)CC1COc2ccccc2O1 (configuration not stated)
0 | CCN(CC)CC1(OC)COc2ccccc2O1 (configuration not stated)
0 | COC1(CN2CCCCC2)COc2ccccc2O1 (configuration not stated)
0 | COC1(C2=NCCN2)COc2ccccc2O1 (configuration not stated)

Structure (SMILES) | Potency
Clc1ccc(OCC2=NCCN2)cc1Cl | < 0.0008
c1ccc2c(c1)OCC(C1=NCCN1)O2 (configuration not stated) | 0
c1ccc2c(c1)OCC(CN1CCCCC1)O2 (configuration not stated) [PIPEROXAN] | 0

Biological target: T3, Adrenergic receptor alpha-1 (Rattus norvegicus, UniProt P15823+P23944+P43140)
T3 sequence (P15823 whole entry): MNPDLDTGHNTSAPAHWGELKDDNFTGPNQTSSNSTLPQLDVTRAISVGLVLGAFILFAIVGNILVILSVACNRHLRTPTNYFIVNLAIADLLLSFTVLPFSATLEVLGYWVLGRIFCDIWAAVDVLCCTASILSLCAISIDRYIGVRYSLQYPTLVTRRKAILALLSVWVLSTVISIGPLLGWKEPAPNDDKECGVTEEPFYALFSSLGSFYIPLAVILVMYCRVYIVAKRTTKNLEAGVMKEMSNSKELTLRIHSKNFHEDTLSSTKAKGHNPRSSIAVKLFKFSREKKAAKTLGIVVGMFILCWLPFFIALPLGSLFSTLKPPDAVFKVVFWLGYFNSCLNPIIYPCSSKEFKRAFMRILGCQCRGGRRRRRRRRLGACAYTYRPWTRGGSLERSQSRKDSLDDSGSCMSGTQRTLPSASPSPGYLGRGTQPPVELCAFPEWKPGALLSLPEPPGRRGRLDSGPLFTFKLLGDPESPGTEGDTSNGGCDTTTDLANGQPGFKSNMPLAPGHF
T3 sequence (P23944 whole entry): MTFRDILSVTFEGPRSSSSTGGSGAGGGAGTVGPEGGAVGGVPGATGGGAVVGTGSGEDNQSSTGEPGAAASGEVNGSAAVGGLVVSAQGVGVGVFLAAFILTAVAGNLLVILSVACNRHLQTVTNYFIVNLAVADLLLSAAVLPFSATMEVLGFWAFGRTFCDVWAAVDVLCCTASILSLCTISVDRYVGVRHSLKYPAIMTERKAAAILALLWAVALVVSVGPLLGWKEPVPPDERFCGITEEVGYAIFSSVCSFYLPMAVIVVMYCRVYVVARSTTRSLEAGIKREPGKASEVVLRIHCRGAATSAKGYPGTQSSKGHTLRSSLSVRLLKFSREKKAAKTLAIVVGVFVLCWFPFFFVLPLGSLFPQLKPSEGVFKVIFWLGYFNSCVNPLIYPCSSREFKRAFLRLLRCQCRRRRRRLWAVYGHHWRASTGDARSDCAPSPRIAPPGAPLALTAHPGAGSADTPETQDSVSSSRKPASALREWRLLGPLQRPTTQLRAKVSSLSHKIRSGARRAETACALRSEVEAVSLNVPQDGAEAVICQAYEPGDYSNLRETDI
T3 sequence (P43140 whole entry): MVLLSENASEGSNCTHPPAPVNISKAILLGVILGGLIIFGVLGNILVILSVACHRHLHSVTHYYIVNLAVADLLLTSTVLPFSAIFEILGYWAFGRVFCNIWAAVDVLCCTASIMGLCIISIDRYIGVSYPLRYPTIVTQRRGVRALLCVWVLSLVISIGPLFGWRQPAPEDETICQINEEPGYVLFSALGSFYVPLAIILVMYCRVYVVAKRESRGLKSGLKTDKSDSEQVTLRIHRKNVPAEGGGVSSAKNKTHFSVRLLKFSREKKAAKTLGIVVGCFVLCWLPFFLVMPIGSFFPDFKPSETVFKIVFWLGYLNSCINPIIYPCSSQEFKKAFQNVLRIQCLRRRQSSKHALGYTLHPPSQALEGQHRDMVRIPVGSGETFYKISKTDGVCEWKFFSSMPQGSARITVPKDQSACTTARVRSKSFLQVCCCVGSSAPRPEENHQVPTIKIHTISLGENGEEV
Assay: Antagonist potency towards alpha-1 adrenergic receptor in the rat electrically stimulated vas deferens with reference to phenylephrine
Format: functional, tissue-based

pA2 | Structure (SMILES)
< 4.48 | COC1(CN2CCCCC2)COc2ccccc2O1 (configuration not stated)
7.43 | COC1(C2=NCCN2)COc2ccccc2O1 (configuration not stated)

Biological target: T4, Adrenergic receptor alpha-2 (Rattus norvegicus, UniProt P22086+P19328+P22909)
T4 sequence (P22086 whole entry): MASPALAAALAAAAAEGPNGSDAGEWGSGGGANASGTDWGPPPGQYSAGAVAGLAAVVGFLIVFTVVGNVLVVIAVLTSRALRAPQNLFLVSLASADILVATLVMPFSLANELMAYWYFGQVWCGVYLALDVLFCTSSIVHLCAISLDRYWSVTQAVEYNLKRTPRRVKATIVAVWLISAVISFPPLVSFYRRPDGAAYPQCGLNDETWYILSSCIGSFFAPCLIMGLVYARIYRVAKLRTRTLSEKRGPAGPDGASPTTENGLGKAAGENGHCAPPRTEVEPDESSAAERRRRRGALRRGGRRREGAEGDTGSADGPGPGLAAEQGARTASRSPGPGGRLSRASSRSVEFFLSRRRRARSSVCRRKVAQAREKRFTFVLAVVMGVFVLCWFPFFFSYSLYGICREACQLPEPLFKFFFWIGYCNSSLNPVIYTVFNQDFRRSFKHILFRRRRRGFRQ
T4 sequence (P19328 whole entry): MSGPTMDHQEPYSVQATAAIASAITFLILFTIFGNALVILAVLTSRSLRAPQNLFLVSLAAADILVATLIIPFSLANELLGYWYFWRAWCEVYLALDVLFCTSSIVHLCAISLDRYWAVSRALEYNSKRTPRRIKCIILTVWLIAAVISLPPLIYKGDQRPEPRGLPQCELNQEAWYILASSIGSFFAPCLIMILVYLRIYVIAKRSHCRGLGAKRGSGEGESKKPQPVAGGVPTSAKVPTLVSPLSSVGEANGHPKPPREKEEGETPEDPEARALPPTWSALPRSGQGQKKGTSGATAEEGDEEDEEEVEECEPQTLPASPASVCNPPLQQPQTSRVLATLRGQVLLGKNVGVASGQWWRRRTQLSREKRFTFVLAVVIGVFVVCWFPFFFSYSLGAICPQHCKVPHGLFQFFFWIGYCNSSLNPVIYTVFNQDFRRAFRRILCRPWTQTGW
T4 sequence (P22909 whole entry): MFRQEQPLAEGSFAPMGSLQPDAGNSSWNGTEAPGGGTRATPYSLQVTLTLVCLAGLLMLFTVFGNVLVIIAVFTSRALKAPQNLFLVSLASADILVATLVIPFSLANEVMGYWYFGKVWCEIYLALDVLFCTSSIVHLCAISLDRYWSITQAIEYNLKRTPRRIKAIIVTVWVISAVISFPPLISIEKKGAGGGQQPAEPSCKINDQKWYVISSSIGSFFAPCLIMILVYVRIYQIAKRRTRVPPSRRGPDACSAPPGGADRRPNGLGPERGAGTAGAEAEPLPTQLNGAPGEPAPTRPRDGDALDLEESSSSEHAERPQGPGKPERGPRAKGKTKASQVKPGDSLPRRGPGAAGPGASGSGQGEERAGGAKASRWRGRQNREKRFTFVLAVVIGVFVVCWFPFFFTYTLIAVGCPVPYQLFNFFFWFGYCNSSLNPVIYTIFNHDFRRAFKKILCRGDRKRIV
Assay: Antagonist potency towards alpha-2 adrenergic receptor in the rat electrically stimulated vas deferens with reference to P-aminoclonidine
Format: functional, tissue-based

pA2 | Structure (SMILES)
5.19 | COC1(CN2CCCCC2)COc2ccccc2O1 (configuration not stated)
9.92 | COC1(C2=NCCN2)COc2ccccc2O1 (configuration not stated)

Structure (SMILES) | pA2
c1ccc2c(c1)OCC(CN1CCCCC1)O2 (configuration not stated) [PIPEROXAN] | 7.54
